Results reported in ChEMBL document CHEMBL1158162, “Identifying structural features on 1,1-diphenyl-hexahydro-oxazolo[3,4-a]pyrazin-3-ones critical for Neuropeptide S antagonist activity” (2008).

Experiments:
[1] = Antagonist activity at NPS Ile107 mutant receptor expressed in RD-HGA16 cells assessed by calcium mobilization by FlexStation assay; type: functional
Outline: (§1)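 Cells loaded with calcium3 dye for 1 h; calcium mobilization read on FlexStation. Compounds tested separately for intrinsic activity and for inhibition of NPS. Ke from an 8-point half-log NPS concentration-response run with and without one compound concentration, at least two concentrations giving at least four-fold rightward EC50 shift; Ke = [L]/(DR-1). Mean ± SE, at least three independent experiments.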

[2] = Antagonist activity at NPS Asn107 mutant receptor expressed in RD-HGA16 cells assessed by calcium mobilization by FlexStation assay; type: functional; outline: as §1
RD-HGA16 = assay: Ratio of Ke for NPS Asn107 mutant receptor to Ke for NPS Ile107 mutant receptor expressed in RD-HGA16 cells; type: cell-based
[3] = Antagonist activity at NPS Ile107 mutant receptor expressed in RD-HGA16 cells; type: functional; outline: as §1
[4] = Antagonist activity at NPS Asn107 mutant receptor expressed in RD-HGA16 cells; type: functional; outline: as §1

Compound | Ke [1] [nM] | Ke [2] [nM] | Ratio Ke (RD-HGA16) | Kb ([1]; RD-HGA16) [nM] | Kb ([2]; RD-HGA16) [nM] | Kb [3] [nM] | Kb [4] [nM]
O=C(NCCc1ccc2c(c1)OCO2)N1CCN2C(=O)OC(c3ccccc3)(c3ccccc3)C2C1 (stereo unspecified) | 567 | 690 | 1.2 | – | – | – | –
O=C(OCc1ccccc1)N1CCN2C(=O)OC(c3ccccc3)(c3ccccc3)C2C1 (stereo unspecified) | 354 | 353 | 1 | – | – | – | –
O=C1OC(c2ccccc2)(c2ccccc2)C2CN(C(=S)NCCN3CCCCC3)CCN12 (stereo unspecified) | 280 | 354 | 1.3 | – | – | – | –
O=C(O)CNC(=O)N1CCN2C(=O)OC(c3ccccc3)(c3ccccc3)C2C1 (stereo unspecified) | > 4000 | > 4000 | – | – | – | – | –
O=C(CCc1ccc(F)cc1)N1CCN2C(=O)OC(c3ccccc3)(c3ccccc3)C2C1 (stereo unspecified) | 339 | 460 | 1.4 | – | – | – | –
N[C@H](Cc1ccccc1)C(=O)N1CCN2C(=O)OC(c3ccccc3)(c3ccccc3)C2C1 (stereo partly specified) | 911 | 4640 | 5.1 | – | – | – | –
O=C(NCCCCc1ccccc1)N1CCN2C(=O)OC(c3ccccc3)(c3ccccc3)C2C1 (stereo unspecified) | 537 | 437 | 0.8 | – | – | – | –
CN(Cc1ccc(F)cc1)C(=O)N1CCN2C(=O)OC(c3ccccc3)(c3ccccc3)C2C1 (stereo unspecified) | 214 | 588 | 2.8 | – | – | – | –
C[C@@H](NC(=O)N1CCN2C(=O)OC(c3ccccc3)(c3ccccc3)C2C1)c1ccccc1 (stereo partly specified) | 317 | 229 | 0.7 | – | – | – | –
O=C1OC(c2ccccc2)(c2ccccc2)C2CN(CCCCc3ccc(F)cc3)CCN12 (stereo unspecified) | 1110 | 1100 | 1 | – | – | – | –
O=C(NCCc1ccc(F)cc1)N1CCN2C(=O)OC(c3ccccc3)(c3ccccc3)C2C1 (stereo unspecified) | 321 | 326 | 1 | – | – | – | –
CN1CCN2C(=O)OC(c3ccccc3)(c3ccccc3)C2C1 (stereo unspecified) | > 4000 | > 4000 | – | – | – | – | –
O=C(NCCN1CCCCC1)N1CCN2C(=O)OC(c3ccccc3)(c3ccccc3)C2C1 (stereo unspecified) | 109 | 490 | 4.5 | – | – | – | –
O=C(NCCCc1ccccc1)N1CCN2C(=O)OC(c3ccccc3)(c3ccccc3)C2C1 (stereo unspecified) | 309 | 417 | 1.3 | – | – | – | –
O=C1OC(c2ccccc2)(c2ccccc2)C2CN(C(=S)NCCN3CCOCC3)CCN12 (stereo unspecified) | 3760 | 2560 | 0.7 | – | – | – | –
O=C(NCc1ccc(F)cc1)N1CCN2C(=O)OC(c3ccccc3)(c3ccccc3)C2C1 (stereo unspecified) | 13.7 | 52 | 3.8 | 27.9 | 16.9 | 27.9 | 16.9
CCOC(=O)CNC(=O)N1CCN2C(=O)OC(c3ccccc3)(c3ccccc3)C2C1 (stereo unspecified) | 726 | 1260 | 1.7 | – | – | – | –
O=C(NCc1ccccc1)N1CCN2C(=O)OC(c3ccccc3)(c3ccccc3)C2C1 (stereo unspecified) | 9.9 | 47 | 4.8 | – | – | 32.6 | 21.7
O=C(COc1ccc(F)cc1)N1CCN2C(=O)OC(c3ccccc3)(c3ccccc3)C2C1 (stereo unspecified) | 244 | 267 | 1.1 | – | – | – | –
